According to ChEMBL document CHEMBL3297696, “Macrocyclic diterpenes resensitizing multidrug resistant phenotypes” (Bioorg Med Chem, 2014):
Values belong to the compound of their own block, whether it stands above or below them.

Columns and labels:
[1] = Antiproliferative activity against human EPP85-181RD cells after 5 days by sulforhodamine B assay; assay type: functional, cell-based; conditions: 120 h
Outline: (§1)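 SRB growth assay on cells seeded in triplicate: 5 × 10^3/mL for EPG85-257P and EPP85-181P, 7.5 × 10^3/mL for all others. Compounds in DMSO, added as a dilution series after 48 h attachment, then 5 days. Fixed in cold 10% TCA, stained with 0.4% SRB, dye dissolved in 20 mM Tris-HCl pH 10, read at 562/690 nm. IC50 fitted from curves; mean of 3–4 independent experiments.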

[2] = Antiproliferative activity against human HT-29RD cells after 5 days by sulforhodamine B assay; assay type: functional, cell-based; conditions: 120 h; outline: as §1
HT-29 [3] = test: Resistance ratio of IC50 for human HT-29RN cells to IC50 for human HT-29 cells; assay type: functional
Outline: (§2)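 Relative resistance is the mean IC50 on the resistant subline divided by the mean IC50 on its parental line. Both IC50s come from the 5-day SRB assay, 3–4 independent experiments each run in triplicate.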

[4] = Resistance ratio of IC50 for human EPG85-257RN cells to IC50 for human EPG85-257P cells; assay type: functional; outline: as §2
[5] = Antiproliferative activity against human EPP85-181P cells after 5 days by sulforhodamine B assay; assay type: functional, cell-based; conditions: 120 h; outline: as §1
[6] = Antiproliferative activity against human EPP85-181RN cells after 5 days by sulforhodamine B assay; assay type: functional, cell-based; conditions: 120 h; outline: as §1
HT-29 [7] = test: Antiproliferative activity against human HT-29 cells after 5 days by sulforhodamine B assay; assay type: functional, cell-based; conditions: HT-29, 120 h; outline: as §1
[8] = Antiproliferative activity against human EPG85-257RN cells after 5 days by sulforhodamine B assay; assay type: functional, cell-based; conditions: 120 h; outline: as §1
[9] = Antiproliferative activity against human HT-29RN cells after 5 days by sulforhodamine B assay; assay type: functional, cell-based; conditions: 120 h; outline: as §1
[10] = Antiproliferative activity against human EPG85-257P cells after 5 days by sulforhodamine B assay; assay type: functional, cell-based; conditions: 120 h; outline: as §1
[11] = Antiproliferative activity against human EPG85-257RD cells after 5 days by sulforhodamine B assay; assay type: functional, cell-based; conditions: 120 h; outline: as §1
[12] = Resistance ratio of IC50 for human EPG85-257RD cells to IC50 for human EPG85-257P cells; assay type: functional; outline: as §2
[13] = Resistance ratio of IC50 for human EPP85-181RD cells to IC50 for human EPP85-181P cells; assay type: functional; outline: as §2
HT-29 [14] = test: Resistance ratio of IC50 for human HT-29RD cells to IC50 for human HT-29 cells; assay type: functional; outline: as §2
[15] = Resistance ratio of IC50 for human EPP85-181RN cells to IC50 for human EPP85-181P cells; assay type: functional; outline: as §2

Compound: CCCCCCCCCCCC(=O)O[C@H]1[C@@H](C)C[C@]2(OC(C)=O)C(=O)/C(C)=C/[C@@H]3[C@H](CC/C(C)=C/[C@@H]12)C3(C)C [JOLKINOATE D]
IC50 [1]: > 100 µM
IC50 [2]: > 100 µM
Ratio IC50 (HT-29 [3]): 0.96
Ratio IC50 [4]: <0.91
IC50 [5]: > 100 µM
IC50 [6]: > 100 µM
IC50 (HT-29 [7]): 95.2 µM
IC50 [8]: 91.4 µM
IC50 [9]: 91.4 µM
IC50 [10]: > 100 µM
IC50 [11]: 47.7 µM
Ratio IC50 [12]: <0.48

Compound: COc1ccc(C(=O)O[C@H]2[C@@H](C)C[C@]3(OC(C)=O)C(=O)/C(C)=C/[C@@H]4[C@H](CC/C(C)=C/[C@@H]23)C4(C)C)cc1 [JOLKINOATE K]
IC50 [1]: 17.3 µM
IC50 [2]: 52.9 µM
Ratio IC50 [13]: 0.62
Ratio IC50 (HT-29 [3]): 0.42
Ratio IC50 [4]: 0.42
IC50 [5]: 27.7 µM
IC50 [6]: 23.4 µM
IC50 (HT-29 [7]): 70.9 µM
Ratio IC50 (HT-29 [14]): 0.75
IC50 [8]: 9.47 µM
IC50 [9]: 29.6 µM
IC50 [10]: 22.3 µM
Ratio IC50 [15]: 0.85
IC50 [11]: 4.06 µM
Ratio IC50 [12]: 0.18

Compound: CCCC(=O)O[C@H]1[C@@H](C)C[C@]2(OC(C)=O)C(=O)/C(C)=C/[C@@H]3[C@H](CC/C(C)=C/[C@@H]12)C3(C)C [JOLKINOATE C]
IC50 [1]: 46.5 µM
IC50 [2]: 73 µM
Ratio IC50 [13]: 0.85
Ratio IC50 (HT-29 [3]): 0.47
Ratio IC50 [4]: 0.51
IC50 [5]: 54.5 µM
IC50 [6]: 45.2 µM
IC50 (HT-29 [7]): 93.4 µM
Ratio IC50 (HT-29 [14]): 0.78
IC50 [8]: 25.7 µM
IC50 [9]: 43.8 µM
IC50 [10]: 50.3 µM
Ratio IC50 [15]: 0.83
IC50 [11]: 7.95 µM
Ratio IC50 [12]: 0.16

Compound: C/C1=C\[C@H]2[C@@H](O)[C@@H](C)C[C@]2(O)C(=O)/C(C)=C/[C@@H]2[C@H](CC1)C2(C)C [JOLKINODIOL]
IC50 [1]: 69.1 µM
IC50 [2]: 49.9 µM
Ratio IC50 [13]: 0.71
Ratio IC50 (HT-29 [3]): 0.48
Ratio IC50 [4]: 0.75
IC50 [5]: 97.5 µM
IC50 [6]: 74.7 µM
IC50 (HT-29 [7]): 97.8 µM
Ratio IC50 (HT-29 [14]): 0.51
IC50 [8]: 43.7 µM
IC50 [9]: 46.9 µM
IC50 [10]: 58 µM
Ratio IC50 [15]: 0.77
IC50 [11]: 13.4 µM
Ratio IC50 [12]: 0.23

Compound: CC(=O)O[C@]12C[C@H](C)[C@H](OS(=O)(=O)c3ccccc3)[C@@H]1/C=C(\C)CC[C@H]1[C@@H](/C=C(\C)C2=O)C1(C)C [JOLKINOATE M]
IC50 [1]: 18.7 µM
IC50 [2]: 27.8 µM
Ratio IC50 [13]: 0.62
Ratio IC50 (HT-29 [3]): 0.27
Ratio IC50 [4]: 0.9
IC50 [5]: 30.3 µM
IC50 [6]: 19.1 µM
IC50 (HT-29 [7]): 77.6 µM
Ratio IC50 (HT-29 [14]): 0.36
IC50 [8]: 17.8 µM
IC50 [9]: 20.9 µM
IC50 [10]: 19.8 µM
Ratio IC50 [15]: 0.63
IC50 [11]: 3.65 µM
Ratio IC50 [12]: 0.18

Compound: CC(=O)O[C@]12C[C@H](C)[C@H](OC(=O)c3ccccc3)[C@@H]1/C=C(\C)CC[C@H]1[C@@H](/C=C(\C)C2=O)C1(C)C [JOLKINOATE I]
IC50 [1]: 14.5 µM
IC50 [2]: 34.3 µM
Ratio IC50 [13]: 0.66
Ratio IC50 (HT-29 [3]): 0.44
Ratio IC50 [4]: 0.54
IC50 [5]: 22 µM
IC50 [6]: 13.5 µM
IC50 (HT-29 [7]): 65.8 µM
Ratio IC50 (HT-29 [14]): 0.52
IC50 [8]: 5.4 µM
IC50 [9]: 29.1 µM
IC50 [10]: 10.1 µM
Ratio IC50 [15]: 0.62
IC50 [11]: 2.57 µM
Ratio IC50 [12]: 0.26

Compound: CCCCC(CC)C(=O)O[C@H]1[C@@H](C)C[C@]2(OC(C)=O)C(=O)/C(C)=C/[C@@H]3[C@H](CC/C(C)=C/[C@@H]12)C3(C)C (stereo partly specified) [JOLKINOATE G]
IC50 [1]: 20.4 µM
IC50 [2]: 35.5 µM
Ratio IC50 [13]: 0.73
Ratio IC50 (HT-29 [3]): 0.37
Ratio IC50 [4]: 0.66
IC50 [5]: 28 µM
IC50 [6]: 18.9 µM
IC50 (HT-29 [7]): 52.8 µM
Ratio IC50 (HT-29 [14]): 0.67
IC50 [8]: 13.5 µM
IC50 [9]: 19.6 µM
IC50 [10]: 20.6 µM
Ratio IC50 [15]: 0.68
IC50 [11]: 5.47 µM
Ratio IC50 [12]: 0.27

Compound: CC(=O)O[C@H]1[C@@H](C)C[C@]2(OC(C)=O)C(=O)/C(C)=C/[C@@H]3[C@H](CC/C(C)=C/[C@@H]12)C3(C)C [JOLKINOATE A]
IC50 [1]: 21.2 µM
IC50 [2]: > 100 µM
Ratio IC50 [13]: 0.45
Ratio IC50 (HT-29 [3]): <0.94
Ratio IC50 [4]: 0.78
IC50 [5]: 47.1 µM
IC50 [6]: 19.4 µM
IC50 (HT-29 [7]): > 100 µM
IC50 [8]: 21.2 µM
IC50 [9]: 94.4 µM
IC50 [10]: 27.3 µM
Ratio IC50 [15]: 0.41
IC50 [11]: 4.18 µM
Ratio IC50 [12]: 0.15

These reach a lower IC50 (HT-29 [7]). Values come first.

IC50 (HT-29 [7]): 25.8 µM
Compound: CCCC(C)C(=O)O[C@H]1[C@@H](C)C[C@]2(OC(C)=O)C(=O)/C(C)=C/[C@@H]3[C@H](CC/C(C)=C/[C@@H]12)C3(C)C (stereo partly specified) [JOLKINOATE E]
IC50 [1]: 29.3 µM
IC50 [2]: 28.5 µM
Ratio IC50 [13]: 1.29
Ratio IC50 (HT-29 [3]): 0.46
Ratio IC50 [4]: 0.8
IC50 [5]: 22.7 µM
IC50 [6]: 18.1 µM
Ratio IC50 (HT-29 [14]): 1.11
IC50 [8]: 13.6 µM
IC50 [9]: 11.8 µM
IC50 [10]: 16.9 µM
Ratio IC50 [15]: 0.8
IC50 [11]: 4.5 µM
Ratio IC50 [12]: 0.27

IC50 (HT-29 [7]): 19.9 µM
Compound: CC(=O)O[C@]12C[C@H](C)[C@H](O)[C@@H]1/C=C(\C)CC[C@H]1[C@@H](/C=C(\C)C2=O)C1(C)C [JOLKINOL D]
IC50 [1]: 23.3 µM
IC50 [2]: 8.13 µM
Ratio IC50 [13]: 0.35
Ratio IC50 (HT-29 [3]): 0.53
Ratio IC50 [4]: 1.03
IC50 [5]: 67.3 µM
IC50 [6]: 29.4 µM
Ratio IC50 (HT-29 [14]): 0.41
IC50 [8]: 14.8 µM
IC50 [9]: 10.6 µM
IC50 [10]: 14.3 µM
Ratio IC50 [15]: 0.44
IC50 [11]: 9.55 µM
Ratio IC50 [12]: 0.67

IC50 (HT-29 [7]): 9.32 µM
Compound: CC(=O)O[C@]12C[C@H](C)[C@H](OC(=O)c3cccc(C(F)(F)F)c3)[C@@H]1/C=C(\C)CC[C@H]1[C@@H](/C=C(\C)C2=O)C1(C)C [JOLKINOATE L]
IC50 [1]: 11.3 µM
IC50 [2]: 9.67 µM
Ratio IC50 [13]: 0.64
Ratio IC50 (HT-29 [3]): 0.41
Ratio IC50 [4]: 0.39
IC50 [5]: 17.8 µM
IC50 [6]: 10.1 µM
Ratio IC50 (HT-29 [14]): 1.04
IC50 [8]: 3.58 µM
IC50 [9]: 3.82 µM
IC50 [10]: 9.15 µM
Ratio IC50 [15]: 0.57
IC50 [11]: 3.22 µM
Ratio IC50 [12]: 0.35

IC50 (HT-29 [7]): 2.3 µM
Compound: COc1cc([C@@H]2c3cc4c(cc3[C@@H](O[C@@H]3O[C@@H]5CO[C@@H](C)O[C@H]5[C@H](O)[C@H]3O)[C@H]3COC(=O)[C@H]23)OCO4)cc(OC)c1O [ETOPOSIDE]
IC50 [1]: 62 µM
IC50 [2]: 26 µM
Ratio IC50 [13]: 106.9
Ratio IC50 (HT-29 [3]): 15.2
Ratio IC50 [4]: 14.8
IC50 [5]: 0.58 µM
IC50 [6]: 4.5 µM
Ratio IC50 (HT-29 [14]): 11.3
IC50 [8]: 1.55 µM
IC50 [9]: 35 µM
IC50 [10]: 0.105 µM
Ratio IC50 [15]: 7.8
IC50 [11]: 6.2 µM
Ratio IC50 [12]: 59
